{"data": "Assay results collected from several papers", "target": "Serine/threonine-protein kinase BRSK1 (BRSK1, Homo sapiens, UniProt Q8TDC3)", "Sequence (Q8TDC3 1-778, as in one of the studies)": "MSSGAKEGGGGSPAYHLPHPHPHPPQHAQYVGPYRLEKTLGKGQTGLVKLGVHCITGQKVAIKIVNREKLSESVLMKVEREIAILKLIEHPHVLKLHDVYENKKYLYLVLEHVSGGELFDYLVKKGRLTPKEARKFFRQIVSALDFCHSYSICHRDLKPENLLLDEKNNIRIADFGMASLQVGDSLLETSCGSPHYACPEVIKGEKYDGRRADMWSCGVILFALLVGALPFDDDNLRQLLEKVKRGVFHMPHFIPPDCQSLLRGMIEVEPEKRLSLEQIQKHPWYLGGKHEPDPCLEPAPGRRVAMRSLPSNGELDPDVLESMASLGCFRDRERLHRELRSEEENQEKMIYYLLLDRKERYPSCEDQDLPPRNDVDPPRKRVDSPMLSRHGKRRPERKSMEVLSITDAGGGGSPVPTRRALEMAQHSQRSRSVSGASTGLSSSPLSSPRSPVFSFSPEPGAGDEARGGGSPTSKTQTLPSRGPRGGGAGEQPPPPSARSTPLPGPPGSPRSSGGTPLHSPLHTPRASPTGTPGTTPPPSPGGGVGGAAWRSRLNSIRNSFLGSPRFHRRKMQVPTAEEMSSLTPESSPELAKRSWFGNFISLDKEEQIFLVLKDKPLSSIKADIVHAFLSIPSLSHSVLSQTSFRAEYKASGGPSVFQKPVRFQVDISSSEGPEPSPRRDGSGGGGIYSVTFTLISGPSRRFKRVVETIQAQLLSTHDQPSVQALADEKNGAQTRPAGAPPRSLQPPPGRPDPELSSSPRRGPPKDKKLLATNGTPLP"}
{"Compound": "Cc1cc(C)c(-n2ccn3nc(-c4cccnc4)cc23)cc1NC(=O)c1cc(C#N)cc(S(F)(F)(F)(F)F)c1", "test": "cell-free assay, competition with immobilised ligand", "setting": "0.1 µM", "endpoint": "remaining binding", "result": "84%"}
{"Compound": "O=C(Nc1cnn(-c2csc(C(=O)NC3COC3)c2)c1)Nc1ccccc1Cl", "test": "enzyme activity, inhibitor", "setting": "5 µM", "endpoint": "remaining activity", "result": "85.5%"}
{"Compound": "O=C(Nc1cccnn1)N1CCC(=Cc2cccc(Oc3ccc(C(F)(F)F)cn3)c2)CC1", "test": "cell-free assay, competition with immobilised ligand", "setting": "1 µM", "endpoint": "remaining binding", "result": "73%"}
{"Compound": "Cc1ccc(Nc2nccc(N(C)c3ccc4c(C)n(C)nc4c3)n2)cc1S(N)(=O)=O", "test": "enzyme activity, inhibitor", "setting": "0.3 µM", "endpoint": "inhibition", "result": "18%"}
{"Compound": "Nc1nc(Nc2ccc(S(N)(=O)=O)cc2)nn1C(=O)c1c(F)cccc1F", "test": "cell-free assay", "setting": "0.5 µM", "endpoint": "remaining signal", "result": "49.2%"}
{"Compound": "CNc1cccc2cc(C(=O)Nc3ccc(C(=O)O)cc3)c(=O)[nH]c12", "test": "enzyme activity, inhibitor", "setting": "10 µM", "endpoint": "inhibition", "result": "2.7%"}
{"Compound": "FC(F)(F)Oc1cccc(-c2cnc3ccc(-c4ccncc4)nn23)c1", "test": "enzyme activity, inhibitor, radiometric", "setting": "1 µM", "endpoint": "activity vs control", "result": "103%"}
{"Compound": "COc1cc(Cl)c(C(=O)N[C@@H](CN[C@H]2CC[C@@H](N)CC2)Cc2ccc(C#N)cc2)cc1-c1ccc(CN[C@H](C)c2ccc(C)cc2)o1", "test": "enzyme activity, inhibitor", "setting": "1 µM", "endpoint": "remaining activity", "result": "100%"}
{"Compound": "CC(=O)N1CCC(c2ccc(C(=O)NC(=N)N)cc2C(F)(F)F)CC1", "test": "cell-free assay, competition with immobilised ligand", "setting": "1 µM", "endpoint": "remaining binding", "result": "87%"}
{"Compound": "CNC(=O)c1cc(Oc2ccc(NC(=O)Nc3ccc(Cl)c(C(F)(F)F)c3)cc2)ccn1", "test": "enzyme activity, inhibitor", "setting": "10 µM", "endpoint": "inhibition", "result": "20%"}
{"Compound": "CC(C)(O)c1cncc(-c2nc3ccc(F)cc3n2C2CC2)c1", "test": "cell-free assay, competition with immobilised ligand", "setting": "1 µM", "endpoint": "remaining binding", "result": "100%"}
{"Compound": "CCCS(=O)(=O)Nc1ccc(F)c(C(=O)c2c[nH]c3ncc(-c4ccc(Cl)cc4)cc23)c1F", "test": "enzyme activity, inhibitor", "setting": "1 µM", "endpoint": "inhibition", "result": "< 10%"}
{"Compound": "CN([C@@H]1CCc2c(CC(=O)O)c3ccccc3n2C1)S(=O)(=O)c1ccc(F)cc1", "test": "cell-free assay, competition with immobilised ligand", "setting": "1 µM", "endpoint": "remaining binding", "result": "100%"}
{"Compound": "COc1cc(Nc2cnc(C#N)c(O[C@H](C)CN(C)C)n2)ncc1-c1cnn(C)c1", "test": "enzyme activity, inhibitor, radiometric", "setting": "10 µM", "endpoint": "remaining activity", "result": "53%"}
{"Compound": "COc1cc2ncnc(Nc3ccc(Oc4ccccc4)c(C)c3C)c2cc1OC", "test": "enzyme activity, inhibitor", "setting": "1 µM", "endpoint": "inhibition", "result": "0%"}
{"Compound": "Cc1cnc(NC2CCOCC2)nc1-n1cnc(C(=O)NC(CN)c2cc(F)cc(Cl)c2)c1 (stereo not drawn)", "test": "enzyme activity, inhibitor, radiometric", "setting": "1 µM", "endpoint": "remaining activity", "result": "77%"}
{"Compound": "CN1CC(Oc2cnc(C#N)cc2-c2ccn3nc(NC(=O)C4CC4)cc3c2)C1", "test": "enzyme activity, inhibitor", "setting": "1 µM", "endpoint": "inhibition", "result": "6%"}
{"Compound": "Cc1sc(C(=O)NC2COC2)cc1-n1cc(NC(=O)Nc2c(F)cccc2Cl)cn1", "test": "enzyme activity, inhibitor", "setting": "10 µM", "endpoint": "remaining activity", "result": "87.8%"}
{"Compound": "CC1=C(C#N)C(c2ccc3c(c2)c(NC(=O)c2ccccc2C)nn3C)C(C#N)=C(C)N1", "test": "cell-free assay, competition with immobilised ligand", "setting": "1 µM", "endpoint": "remaining binding", "result": "100%"}
{"Compound": "CCN(CC)c1ccc(C2=NNC(=O)CC2C)cc1[N+](=O)[O-] (stereo not drawn)", "test": "enzyme activity, inhibitor", "setting": "10 µM", "endpoint": "remaining activity", "result": "131%"}
{"Compound": "CCC(=N\\O)/C(C)=C/c1ccc(F)cc1", "test": "cell-free assay, competition with immobilised ligand", "setting": "1 µM", "endpoint": "remaining binding", "result": "100%"}
{"Compound": "Oc1cccc(-c2nc(N3CCOCC3)c3oc4ncccc4c3n2)c1", "test": "enzyme activity, inhibitor", "setting": "10 µM", "endpoint": "remaining activity", "result": "109%"}
{"Compound": "COc1cc2ncnc(Nc3ccc(F)c(Cl)c3)c2cc1OCCCN1CCOCC1", "test": "cell-free assay", "setting": "0.5 µM", "endpoint": "remaining signal", "result": "92.5%"}
{"Compound": "CCN(CC)CCNC(=O)c1c(C)[nH]c(/C=C2\\C(=O)Nc3ccc(F)cc32)c1C", "test": "enzyme activity, inhibitor", "setting": "10 µM", "endpoint": "inhibition", "result": "82%"}
{"Compound": "CC(C)(C)c1nc(-c2cccc(NS(=O)(=O)c3c(F)cccc3F)c2F)c(-c2ccnc(N)n2)s1", "test": "enzyme activity, inhibitor, radiometric", "setting": "1 µM", "endpoint": "remaining activity", "result": "105%"}
{"Compound": "CNC(=O)c1ccc(Nc2ncc(C(F)(F)F)c(NCc3nccnc3N(C)S(C)(=O)=O)n2)cc1", "test": "cell-free assay, competition with immobilised ligand", "setting": "0.1 µM", "endpoint": "remaining binding", "result": "100%"}
{"Compound": "O=C1Nc2ccc(Cl)cc2C1=Cc1cc(Cl)c(O)c(Cl)c1", "test": "cell-free assay", "setting": "0.5 µM", "endpoint": "remaining signal", "result": "81.3%"}
